From ChEMBL document CHEMBL5038602, “Potent Lys Patch-Containing Stapled Peptides Targeting PCSK9” (J Med Chem, 2021) come the findings set out here.

One data set concerns HepG2. Put plainly: Cytotoxicity against human HepG2 cells assessed as reduction in cell viability at 0.4 to 10 uM for 48 hrs by SRB assay. The settings on record: hepg2, 48 h, dose 0.4-10 µM. Format: toxicity, cell-based. The essentials:
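HepG2 cells seeded 2000/well 24 h before treatment. Compounds at 0.4, 1.1, 3.3 and 10 µM in DMEM, 48 h at 37°C. SRB staining 30 min at 37°C, dye dissolved in 10 mM Tris base, absorbance at 560 nm. Triplicate wells averaged and normalized to untreated cells.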

In data set [1] the target is T1, Proprotein convertase subtilisin/kexin type 9 (Homo sapiens, UniProt Q8NBP7). Put plainly: Binding affinity to human PCSK9 by surface plasmon resonance. The method, boiled down:
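Recombinant human His-tagged PCSK9 (Gln31–Gln692, HEK293-expressed) at 14 µg/mL amine-coupled onto Ni-NTA chip, ~1000–4000 RU. Buffer 25 mM Tris-HCl, 5 mM CaCl2, 100 mM NaCl, 0.01% P20, pH 7.5, 5% DMSO in running buffer. 25°C. Double-referenced sensorgrams; KD from steady-state equilibrium responses fit to a 4-parameter model, or kinetics fit 1:1.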

A short description of data set [2]: Effect on mast cell degranulation in human LAD2 cells assessed as CCL3 release measured after 2 hrs by Luminex bead based assay. The data set is classed as functional. The conditions noted are these: for EC50: Homo sapiens, LAD2, 2 h; for Emax: time 2 hrs. The essentials:
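LAD2 human mast cells in StemPro 34 medium, 0.2×10^6 cells/well. Supernatant CCL3 quantified by Luminex magnetic bead kit.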

Data set [3] in a line: Reversal of LDL uptake in human HepG2 cells for 2 hrs preincubation with PCSK9 followed by LDL addition and measured after 4 hrs by fluorimetry method relative to control. The data set is classed as functional, cell-based. The method, boiled down:
(§1)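 HepG2 cells seeded 40000/well, serum-starved 24 h in DMEM with 5% LPDS. Human His-PCSK9 (20–50 nM) preincubated 30–60 min at room temperature ± compounds (10 µM to 0.0001 µM, 0.1% DMSO). Cells then exposed 2 h at 37°C. LDL-BODIPY added to 10 µg/mL final for 4 h. Fluorescence read at ex 480/em 520 nm. Expressed as % maximal LDL-BODIPY incorporation; EC50 by non-linear fit.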

Data set [4] in a line: Reversal of LDL uptake in human HepG2 cells at 10 uM for 2 hrs preincubation with PCSK9 followed by LDL addition and measured after 4 hrs by fluorimetry method relative to control. The data set is classed as functional. The conditions noted are these: time 6 hrs. The method, boiled down:
as §1

Data set [5] has as its target T1, Proprotein convertase subtilisin/kexin type 9. Put plainly: Binding affinity to human PCSK9.

Positions of bridges follow the written chain, without caps; N, C: chain ends. Residues, ends and D or L forms follow the SMILES beside them.

T1 sequence (Q8NBP7 31-152 limits assumed): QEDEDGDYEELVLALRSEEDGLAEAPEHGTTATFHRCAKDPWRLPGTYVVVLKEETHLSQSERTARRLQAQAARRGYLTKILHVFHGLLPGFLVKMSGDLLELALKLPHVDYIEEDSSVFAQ
T1 sequence (Q8NBP7 153-692 limits assumed): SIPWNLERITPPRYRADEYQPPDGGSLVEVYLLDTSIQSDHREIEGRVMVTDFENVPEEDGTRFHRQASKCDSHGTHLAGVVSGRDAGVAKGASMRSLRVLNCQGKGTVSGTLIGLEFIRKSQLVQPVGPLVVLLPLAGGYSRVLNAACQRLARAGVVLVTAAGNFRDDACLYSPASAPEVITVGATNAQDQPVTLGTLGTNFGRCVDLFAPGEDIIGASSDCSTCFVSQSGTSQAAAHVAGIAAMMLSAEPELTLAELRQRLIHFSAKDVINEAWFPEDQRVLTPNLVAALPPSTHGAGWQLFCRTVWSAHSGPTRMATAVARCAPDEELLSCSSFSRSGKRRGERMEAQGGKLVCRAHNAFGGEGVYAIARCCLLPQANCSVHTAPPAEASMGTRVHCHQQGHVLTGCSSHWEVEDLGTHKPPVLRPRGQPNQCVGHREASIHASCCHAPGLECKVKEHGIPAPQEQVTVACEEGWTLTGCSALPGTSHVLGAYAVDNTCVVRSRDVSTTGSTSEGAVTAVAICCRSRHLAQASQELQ

Take `CC(=O)N[C@@H](Cc1cnc[nH]1)C(=O)N[C@H](C(=O)N[C@@H](Cc1ccccc1)C(=O)N[C@@H](CCCCN)C(=O)N[C@@H](CO)C(=O)N[C@@H](Cc1c[nH]c2ccccc12)C(=O)N[C@H]1CCCCNC(=O)C[C@@H](C(=O)N[C@@H](Cc2c[nH]c3ccccc23)C(=O)N[C@H](C(=O)N[C@@H](CCCCN)C(=O)N[C@@H](CCCCN)C(=O)N[C@@H](CCCCN)C(=O)N[C@@H](CCCCN)C(=O)N[C@@H](CCCCN)C(=O)N[C@@H](CCCCN)C(N)=O)C(C)C)NC(=O)[C@H](CC(C)C)NC(=O)[C@H](Cc2ccc(O)cc2)NC(=O)[C@H](CCC(=O)O)NC1=O)C(C)C` (Ac-HVFKSWKEYLDWVKKKKKK-NH2; lactam 7-11): the Activity result in the data set with HepG2 is recorded as “Non-Toxic”. In addition, in data set [1], the Kd was 6 nM. Also, in data set [2], the EC50 was 2200 nM and the Emax came to 1483.2 pg/mL. Moreover, in data set [3], the concentration giving a half-maximal response (EC50) was 175 nM.
As to Ac-TVFTSWEEYLDWVKKK-NH2, the Activity result is “Non-Toxic” in the data set with HepG2 and 72.3% in data set [4]. The Kd in data set [1] and in data set [5] was 1600 nM each time.
As for Ac-TVFTSWEEYLDWVKKKKKK-NH2, the Activity result in the data set with HepG2 is on record as “Non-Toxic”. In addition, the Kd in data set [1] and in data set [5] was 424 nM each time.
`CC(=O)N[C@H](C(=O)N[C@H](C(=O)N[C@@H](Cc1ccccc1)C(=O)N[C@H](C(=O)N[C@@H](CO)C(=O)N[C@@H](Cc1c[nH]c2ccccc12)C(=O)N[C@@H](CCC(=O)O)C(=O)N[C@@H](CCC(=O)O)C(=O)N[C@@H](Cc1ccc(O)cc1)C(=O)N[C@@H](CC(C)C)C(=O)N[C@@H](CC(=O)O)C(=O)N[C@@H](Cc1c[nH]c2ccccc12)C(=O)N[C@H](C(N)=O)C(C)C)[C@@H](C)O)C(C)C)[C@@H](C)O`: the Activity entry is on record as “Non-Toxic” in the data set on HepG2 and 56.5% in data set [4]. Also, binding in data set [1] was characterised by a dissociation constant (Kd) of 9700 nM. Also, the EC50 in data set [2] is > 5000 nM; in data set [3] it was 6000 nM. Also, the Emax in data set [2] was 116.7 pg/mL.
